From the array DNA melting data of Ke et al. (doi:10.1101/2024.01.08.574731) come the findings set out here.

Data set [1] in a line: folding enthalpy; higher = less favourable; fluorescence melt of hairpins on a sequencing array, two-state fit. The settings on record: sodium 0.088 M. The method in brief:
(§1)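 With Cy3 and quencher oligos annealed, library hairpins on a sequenced MiSeq flow cell were imaged for Cy3 fluorescence in 50 mM Na-HEPES pH 8.0, 25 mM NaCl, in 2.5 °C steps up to 60 °C. Melting temperature and folding enthalpy were derived from bootstrapped two-state fits of signals normalised to pre-quench Cy3 and to control constructs. Four replicates were combined by inverse variance, with fitted temperatures raised by 9.35 °C to match UV melts.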

The nature of data set [2]: melting temperature; fluorescence melt of hairpins on a sequencing array, two-state fit, raised by 9.35 °C to match UV melts. The settings on record: sodium 0.088 M. The method in brief:
as §1

In the case of GTCGCCCGAAAGGGGAC (((.(((....)))))), the folding enthalpy in data set [1] was -21.4 kcal/mol. Further, in data set [2], the Tm came out at 55.2 °C.
For GTCGCCGAAAGGCACGAC ((((((....)))..))) the same measures were -15.6 kcal/mol and 48.4 °C.
For GTCGCCGAAAGGCAGGAC ((((((....)))..))), in that order: -13.1 kcal/mol and 50.4 °C.
As to GTCGCCGAAAGGCTAGAC ((((((....)))..))), in data set [1], the folding enthalpy is -16.8 kcal/mol. In addition, in data set [2], the Tm was determined as 47.1 °C.
For GTCGCCGAAAGGCTGAC ((((((....))).))), in that order: -17.8 kcal/mol and 57.1 °C.
For GTCGCCGGAAACGACGAC ((((.((....)).)))), in that order: -43.5 kcal/mol and 57.5 °C.
For GTCGCGACGAAAGTCGAC (((..(((....)))))) the same measures were -8.29 kcal/mol and 38.2 °C.
In the case of GTCGCGCCGAAAGGCGAC (((..(((....)))))), the folding enthalpy in data set [1] was -7.69 kcal/mol. The Tm in data set [2] worked out at 43 °C.
For GTCGCGCGAAAGCGGAC (((.(((....)))))) the same measures were -15.4 kcal/mol and 56.5 °C.
For GTCGCGGGAAACCACGAC ((((.((....)).)))) the same measures were -43.8 kcal/mol and 53.4 °C.
In the case of GTCGCGTCGAAAGACGAC (((..(((....)))))), in data set [1], the folding enthalpy was -8.6 kcal/mol. Moreover, the Tm in data set [2] came to 35.5 °C.
For GTCGCTACGAAAGTAGAC (((..(((....)))))), in that order: -14.6 kcal/mol and 33.3 °C.
Regarding GTCGGACCGAAAGGTGAC (((..(((....)))))), the folding enthalpy in data set [1] is -18 kcal/mol. Moreover, the Tm in data set [2] was found to be 41.3 °C.
For GTCGGACGAAAGTCAGAC (((.(((....))).))), in that order: -39.9 kcal/mol and 59.3 °C.
For GTCGGAGGAAACTCTGGC (.(.(((....))).).), in that order: -28.2 kcal/mol and 37.2 °C.
For GTCGGCCGAAAGGCGGAC (((.(((....))).))), in that order: -27.5 kcal/mol and 67.8 °C.
For GTCGGCGAAAGCCTTGAC ((((((....)))..))), the folding enthalpy in data set [1] is -13 kcal/mol. Besides, the Tm in data set [2] stood at 40.5 °C.
For GTCGGCGGAAACGTCGAC ((((.((....)).)))), in that order: -51.5 kcal/mol and 62 °C.
For GTCGGGCGAAAGCCAGAC (((.(((....))).))), in that order: -30 kcal/mol and 65.2 °C.
For GTCGGGGGAAACCTCGAC ((((.((....)).)))), in data set [1], the folding enthalpy was -44.2 kcal/mol. Besides, the Tm in data set [2] was 55.5 °C.
For GTCGGTACGAAAGTAGAC (((..(((....)))))) the same measures were -10.7 kcal/mol and 31.9 °C.
As to GTCGGTGGAAACACTGAC (((.(((....))).))), in data set [1], the folding enthalpy is -40.6 kcal/mol. In data set [2], the Tm worked out at 54.4 °C.
For GTCGTACGAAAGTATGAC (((.(((....))).))), in that order: -41.9 kcal/mol and 54.3 °C.
For GTCGTAGGAAACCACGAC (((((.(....).))))), the folding enthalpy in data set [1] was -31.8 kcal/mol. Further, the Tm in data set [2] is 49.1 °C.
For GTCGTAGGAAACTATGAC (((.(((....))).))), in that order: -35.4 kcal/mol and 45.2 °C.
On to GTCGTAGGAAACTGCGAC ((((.((....)).)))), for which the folding enthalpy in data set [1] is -55.2 kcal/mol. For the same sequence, the Tm in data set [2] came out at 53.5 °C.
For GTCGTAGGAAACTGTGAC (((..((....))..))) the same measures were -16.6 kcal/mol and 30.8 °C.
For GTCGTCCCGAAAGGGGAC (((..(((....)))))), the folding enthalpy in data set [1] was -11.7 kcal/mol. Besides, in data set [2], the Tm was 45.1 °C.
As to GTCGTCCGAAAGGAGAC (((.(((....)))))), the folding enthalpy in data set [1] is -20.6 kcal/mol. For the same sequence, in data set [2], the Tm was found to be 49.3 °C.
For GTCGTCGAAAGACAGAC ((((((....))).))), in that order: -26.7 kcal/mol and 51.6 °C.
For GTCGTCGAAAGACAGGAC ((((((....)))..))), in that order: -18.3 kcal/mol and 41 °C.
GTCGTCGAAAGACTGAC ((((((....))).))): the folding enthalpy in data set [1] was -19.4 kcal/mol. The Tm in data set [2] came out at 47.5 °C.
For GTCGTCGAAAGACTTGAC ((((((....)))..))) the same measures were -17 kcal/mol and 38.4 °C.
For GTCGTCGGAAACGACGGC (.(((((....))))).), in that order: -25.2 kcal/mol and 65.5 °C.
For the sequence GTCGTCTCGAAAGAGGAC (((..(((....)))))), in data set [1], the folding enthalpy is -21.6 kcal/mol. Also, in data set [2], the Tm was 39 °C.
For GTCGTGAAAACGAC (((((....))))), in that order: -30.5 kcal/mol and 60.8 °C.
For GTCGTGCCGAAAGGCGAC (((..(((....)))))), in that order: -13.9 kcal/mol and 44.6 °C.
With GTCGTGCGAAAGCAAGAC (((.(((....))).))), the folding enthalpy in data set [1] was -34.7 kcal/mol. Also, in data set [2], the Tm was 59.7 °C.
On to GTCGTGCGAAAGCAGAC (((.(((....)))))), for which, in data set [1], the folding enthalpy is -21.2 kcal/mol. Moreover, the Tm in data set [2] is 56.5 °C.
For GTCGTGGGAAACCACAAC ((.((((....)))).)) the same measures were -15.7 kcal/mol and 40.3 °C.
For GTCGTGGGAAACCATGAC (((.(((....))).))), in that order: -45.9 kcal/mol and 52.5 °C.
Take GTCGTTACGAAAGTAGAC (((..(((....)))))): the folding enthalpy in data set [1] was -29.1 kcal/mol. For the same sequence, in data set [2], the Tm stood at 44.8 °C.
For GTCGTTGCGAAAGCAGAC (((..(((....)))))), in that order: -21.1 kcal/mol and 49.2 °C.
For the sequence GTCTAAGGAAACTTAGGC (.(((((....))))).), the folding enthalpy in data set [1] was -25.5 kcal/mol. Besides, the Tm in data set [2] is 38.1 °C.
For GTCTACACGAAAGTGGAC (((..(((....)))))) the same measures were -14.1 kcal/mol and 37.2 °C.
For GTCTACGAAAGTAAAGAC ((((((....)))..))), in that order: -23.8 kcal/mol and 37.3 °C.
For GTCTACGAAAGTAGAGAC ((((((....)))..))) the same measures were -12.8 kcal/mol and 40.1 °C.
As for GTCTACGAAAGTAGCGAC ((((((....)))..))), the folding enthalpy in data set [1] was -17.6 kcal/mol. The Tm in data set [2] was 47 °C.
For the sequence GTCTACGAAAGTATGAC ((((((....))).))), the folding enthalpy in data set [1] is -23.8 kcal/mol. Further, in data set [2], the Tm was determined as 42.3 °C.
For GTCTACGGAAACATAGAC (((((.(....).))))) the same measures were -27.1 kcal/mol and 31 °C.
For GTCTACGGAAACGTGGAC (((.(((....))).))), the folding enthalpy in data set [1] is -39.8 kcal/mol. Besides, the Tm in data set [2] was determined as 53.1 °C.
For GTCTAGCCGAAAGGCGAC (((..(((....)))))), in that order: -10.8 kcal/mol and 43.1 °C.
For GTCTAGGGAAACTTAGAC (((((.(....).))))) the same measures were -36.3 kcal/mol and 37.4 °C.
For GTCTATCGAAAGATTGAC (((.(((....))).))) the same measures were -35.1 kcal/mol and 46.3 °C.
Regarding GTCTATGGAAACATGGAC (((.(((....))).))), in data set [1], the folding enthalpy is -31.1 kcal/mol. Also, the Tm in data set [2] was 45.6 °C.
As to GTCTCACGAAAGTGTGAC (((.(((....))).))), the folding enthalpy in data set [1] is -43.4 kcal/mol. Moreover, the Tm in data set [2] came to 53.8 °C.
For GTCTCAGGAAACTGAGAC (((((((....))))))), in that order: -46.1 kcal/mol and 59.5 °C.
For GTCTCAGGAAACTGGGAC (((.(((....))).))), in that order: -35.6 kcal/mol and 49.8 °C.
For GTCTCCCGAAAGGGTGAC (((.(((....))).))) the same measures were -31.1 kcal/mol and 56.5 °C.
In the case of GTCTCCGAAAGGAACGAC ((((((....)))..))), in data set [1], the folding enthalpy is -23.5 kcal/mol. Further, the Tm in data set [2] amounted to 36.3 °C.
Take GTCTCCGAAAGGAAGAC ((((((....))).))): the folding enthalpy in data set [1] is -27.2 kcal/mol. Besides, the Tm in data set [2] was found to be 52.1 °C.
For GTCTCCGAAAGGACAGAC ((((((....)))..))), in that order: -17.3 kcal/mol and 37.2 °C.
Turning to GTCTCCGAAAGGACCGAC ((((((....)))..))), in data set [1], the folding enthalpy was -16.9 kcal/mol. Besides, in data set [2], the Tm was found to be 28.2 °C.
For GTCTCCGAAAGGAGAGAC ((((((....)))..))) the same measures were -11.4 kcal/mol and 48 °C.
With GTCTCCGAAAGGATCGAC ((((((....)))..))), in data set [1], the folding enthalpy was -14.7 kcal/mol. In data set [2], the Tm came out at 31.4 °C.
Turning to GTCTCCGAAAGGATGGAC ((((((....)))..))), the folding enthalpy in data set [1] is -17.6 kcal/mol. The Tm in data set [2] was 35.2 °C.
For GTCTCCGGAAACGGAAAC ((.((((....)))).)), in that order: -16.2 kcal/mol and 36.3 °C.
GTCTCGCCGAAAGGCGAC (((..(((....)))))): the folding enthalpy in data set [1] is -6.03 kcal/mol. The Tm in data set [2] was determined as 39.5 °C.
Consider GTCTCGGGAAACCGAGGC (.(((((....))))).), for which the folding enthalpy in data set [1] was -29 kcal/mol. Besides, the Tm in data set [2] was 57.6 °C.
For GTCTCGGGAAACTGAGAC (((((.(....).))))), in that order: -42.9 kcal/mol and 51.5 °C.
For GTCTCTGGAAACAGAGAC (((((((....))))))) the same measures were -42.5 kcal/mol and 62.8 °C.
For GTCTGAACGAAAGTTGAC (((..(((....)))))) the same measures were -16.4 kcal/mol and 31.7 °C.
Take GTCTGAGGAAACTTAGAC ((((.((....)).)))): the folding enthalpy in data set [1] was -30.7 kcal/mol. For the same sequence, the Tm in data set [2] is 39.9 °C.
